Source: PubChem (Broad Institute)
The list is not random: actives were taken first. Their share in the collection is about 3%.
N-glyco inh: N-linked glycosylation inhibition; reporter increase, % at 12.5 µM; AID 588692; 0.23% of 360,000 active; D54 ERlucT glycosylation luciferase reporter, 24 h; percent of 100 nM tunicamycin response;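 active = mean luciferase reporter signal, scaled so untreated is 0 and the glycosylation-blocking control 100, at or above a set limit in every replicate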;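 also: luciferase carries N-glycosylation sites so blocking glycosylation raises the light; 0% = median of neutral control wells and 100% = median of 100 nM tunicamycin wells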
CaV13 FRET inh: Primary screen for inhibitors of IQ motif and Ca2+-dependent inactivation inhibitor domain binding in CACNA1D, Förster resonance energy transfer in living cells, …; HEK cells, CFP/YFP FRET ICDI-IQ, plate reader, 10 min; percent FRET-ratio fall versus neutral wells; inhibition, % at 12.3 µM; 0.098% of 340,000 active; AID 743397;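 active = mean replicate inhibition of at least 30% and at least 1% of replicates passing that level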;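 also: 0% = median of the neutral control wells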
PvdQ inh: P. aeruginosa PvdQ acylase inhibition; purified PvdQ acylase, fluorescence plate reader; inhibition, % at 10 µM; 0.063% of 340,000 active; in the data active = inhibition above about 30%, passing the limit was not always enough;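 also: 0% = vehicle neutral wells and 100% = reference inhibitor wells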
T cruzi repl: T. cruzi replication inhibition; T. cruzi beta-gal in NIH3T3, luminescence, 90 h; inhibition, % (no concentration beside the values); 1.4% of 300,000 active;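 active = mean inhibition across valid replicates above about 55%, limit read from the data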;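 also: signal also drops with host cell toxicity which is not excluded here; 0% = plate median of DMSO wells and 100% = zero luminescence signal; higher percent means less beta-gal luminescence so fewer parasites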
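Assay system: NIH/3T3 fibroblasts plus reporter T. cruzi. Amount: NIH/3T3 cells, 5,000 per well. Buffer or medium: DMEM, 2% fetal bovine serum. Doses: compound pinned at 50 nL/well, DMSO. Schedule: ≥90 h infection period, 3 h prior cell attachment. Signal: luminescent β-galactosidase signal after 60 min lysis. Read-out: parasite load inhibition, %.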
HSF1 activator: increases HSF-1 driven luciferase reporter signal | NIH3T3-HGL HSF-1 luciferase reporter, MG132, 8 h; 100% = twice DMSO control signal | activation, % at 9 µM | 1.7% of 300,000 active | AID 504408;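 active = mean replicate activation of at least 50% with a set share of replicates each reaching 50%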;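 also: 0% = median of the neutral control wells and 100% = twice that signal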
PfHsp90 yeast 2: inhibits growth of yeast expressing Plasmodium falciparum Hsp90; S. cerevisiae expressing PfHsp90, BacTiter-Glo ATP, 48 h; yeast lacking PDR1 and PDR3 efflux regulators; inhibition, % at 9.4 µM; 0.32% of 310,000 active; AID 504621;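 active = every replicate shows inhibition above about 80%, whatever the replicate mean, limit read from the data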;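 also: 0% = DMSO neutral controls and 100% = 20 µM radicicol positive controls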
* = called active by the depositor; ? = inconclusive; . = no result given.

SMILES | N-glyco inh | CaV13 FRET inh | PvdQ inh | T cruzi repl | HSF1 activator | PfHsp90 yeast 2
Oc1ccc(/C=C/c2ccnc3ccccc23)cc1 | -6 | -7 | 1 | -3 | 69* | 3
COc1c(OC(C)=O)ccc(/C=C/c2ccc3cccc(OC)c3n2)c1[N+](=O)[O-] | 4 | -1 | 14 | -7 | 20 | -7
CC1CCN(C(c2ccc(N(C)C)cc2)c2nnnn2Cc2ccccc2)CC1 (stereo not given) | 0 | -8 | -1 | 19 | 66* | -3
O=C(Cc1ccc(-c2ccccc2)cc1)Nc1ccccn1 | -8 | -3 | -6 | 10 | 21 | -104
CC(C)OC(=O)[C@@H](Cc1ccccc1)N[C@H](/C=C/c1ccccc1)[C@@H](O)Cc1ccccc1 | . | -4 | . | . | . | .
COC(=O)C1=C(C)N(Cc2ccccc2C(F)(F)F)C(=NCc2ccc(C(F)(F)F)cc2)NC1c1cccc(F)c1 (stereo not given) | . | -3 | . | . | . | .
COc1ccc(Cc2nc3c4c(ncn3n2)Oc2ccc3ccccc3c2C4c2ccc(OC)c(OC)c2)cc1 (stereo not given) | -1 | -19 | 2 | 57* | 2 | -8
Cc1ccnc(Sc2ccc([N+](=O)[O-])cc2[N+](=O)[O-])n1 | 10 | -9 | -1 | 29 | 131* | 7
NC(=O)c1c(NC(=O)c2ccccc2C(=O)O)sc2c1CCCC2 | 1 | 5 | -16 | ? | 4 | -27
CC1(C)CC(=O)C(C=Nc2ccc3cn[nH]c3c2)=C(O)C1 | 3 | -5 | 4 | -11 | 54* | -6
CN(c1ccc(OCC(=O)Nc2nc(-c3ccccc3)cs2)cc1)S(=O)(=O)c1ccc(F)cc1 | -7 | -3 | 3 | 55* | -6 | 11
Cc1cc(/C=C\c2ccc3cc(N(C)C)ccc3[n+]2C)c(C)n1-c1ccccc1 | -3 | . | -5 | . | . | 108*
COc1ccc(/C=C/C(=O)c2ccc([N+](=O)[O-])o2)cc1 | -6 | -7 | -9 | -2 | -3 | 15
CC1CCCCN1S(=O)(=O)c1ccc(S(=O)(=O)N(Cc2ccccc2)Cc2ccco2)cc1 (stereo not given) | -6 | . | -9 | 71* | -1 | 2
O=C1NC[C@H](CCCCN2C[C@H](Cc3ccccc3)N(CCC3CCCCC3)C(=O)C2=O)N(CCc2ccccc2)C1=O | . | -4 | . | . | . | .
S=C(NCCC(c1ccccc1)c1ccccc1)Nc1ccccc1Cl | -4 | . | -5 | -12 | 4 | -16
CC(=O)/C=C/n1c(=S)oc2ccccc21 | . | -16 | . | 21 | 141* | .
O=C(NCc1ccccc1)[C@H]1CCCN1C(=O)[C@H]1CCCN1C(=O)c1cccc2ccccc12 | . | -11 | . | . | . | .
COc1ccc(C(O)c2ncc(-c3ccccc3)[nH]2)cc1F (stereo not given) | 0 | -10 | . | . | . | .
COC(=O)CCN1CCSCCS1(=O)=O | . | -3 | . | . | . | .
C/C(=N\OC(=O)c1c(-c2c(F)cccc2Cl)noc1C)c1nccs1 | 2 | -7 | -7 | -7 | 13 | 4
COC(=O)[C@]12C[C@H](CC(=O)N3CCOCC3)C(=O)N(Cc3ccccc3)C1=C[C@H](C(C)C)O[C@@H]2C1CC1 | . | -5 | . | . | . | .
CCCCCCCCO | -5 | . | -6 | . | . | -17
CCn1cc([N+](=O)[O-])c(C(=O)Nc2nc(-c3ccc(C)cc3)c(C)s2)n1 | 11 | -8 | -1 | 4 | 3 | .
CCN(CC(=O)Nc1cccc(OC)c1)CC(=O)Nc1ccc(Br)c(C)c1 | 3 | -17 | -17 | 32 | 55* | 20
SMILES | N-glyco inh | CaV13 FRET inh | PvdQ inh | T cruzi repl | HSF1 activator | PfHsp90 yeast 2
COc1ccc(C(=O)O/N=C/c2c(C(F)(F)F)nn(C)c2SCc2ccccc2Cl)cc1 | 53* | -4 | 11 | -27 | 8 | 15
Cc1c(NC(=O)CN2C(=O)c3ccc([N+](=O)[O-])cc3C2=O)c(=O)n(-c2ccccc2)n1C | 1 | -7 | -14 | 3 | -4 | 15
CCCNC(=O)c1cc(C2CCCN(S(=O)(=O)c3cccs3)C2)on1 (stereo not given) | -1 | -5 | . | . | . | .
CC1(C)CC(=O)C2=C(C1)N1C(=C(C#N)C2c2ccccc2Cl)N=C(N)c2ccccc21 (stereo not given) | 1 | -2 | 3 | 7 | 28 | -16
COc1ccc(C(CCNCc2ccc(OC(C)C)cc2)C(C)C)cc1 (stereo not given) | -8 | -17 | . | 33 | 7 | .
C=C(C)CSc1nc2sc3c(c2c(=O)n1C1CCCCC1)CCN(C)C3 | 0 | -2 | 2 | 59* | -9 | -24
Cc1cccc(C)c1NC(=O)C1(C)CSCC(=O)N1CCc1ccccc1 (stereo not given) | . | -6 | . | . | . | .
CCCN(CCC)C1=CC(=[N+]2CCCC2)CC(C)(C)C1 | 5 | -2 | -12 | 60* | -11 | 12
CN1CCN(c2ccc(S(=O)(=O)N3CCCCC3)cc2NC(=O)c2ccc(C#N)cc2)CC1 | 3 | -2 | -13 | 56* | 2 | 21
COCCN1Cc2cc(C(=O)OC)c3c(c2C1=O)c1cc(F)ccc1n3S(=O)(=O)c1cccc(C)c1 | . | -8 | . | . | . | .
CCCCc1ccc(NS(=O)(=O)c2c(C)n(C)c(=O)n(C)c2=O)cc1 | 0 | -5 | -12 | 4 | 64* | 19
CCOC(=O)C1CCN(C(=O)C(=O)c2cn(CC(=O)N3CCCCCC3)c3ccccc23)CC1 | 2 | -3 | 15 | 62* | 18 | -7
COc1cccc(-c2nc3nc(C)cc(C)n3c2NCc2ccccc2)c1 | . | -5 | . | . | . | .
CCOC(=O)C1=C(C)NC2=C(C(=O)CC(c3ccc(OC)c(OC)c3)C2)C1c1ccc(C)o1 (stereo not given) | -1 | . | 7 | . | . | 6
COc1ccc(CCn2c(-c3cc([N+](=O)[O-])cc([N+](=O)[O-])c3)nc3nc4ccccc4nc32)cc1OC | 1 | -5 | -8 | 62* | -6 | -3
Cc1ccc(NC(=O)C2(C)CCCN(C(C)C)C2)cc1C (stereo not given) | 0 | -4 | . | . | . | .
CCCCOc1ccc(CN2CCCCC2)cc1 | -2 | -7 | -16 | 59* | 2 | 7
COc1cc2c(cc1NC(=O)CSc1nc3ccc(C)cc3[nH]1)oc1ccccc12 | . | . | . | 47 | 74* | .
Cc1c(C(=O)N/N=C/c2ccc(N3CCOCC3)cc2)nc2ccccn12 | 2 | -4 | 3 | -3 | 40 | -4
COC(=O)c1c(NC(=O)c2ccc([N+](=O)[O-])o2)sc2c1CCN(C(C)C)C2 | 5 | -6 | 15 | 7 | 169* | -120
O=C(N/N=C/c1cc(Br)cc(Br)c1O)c1cccc(N2CCCC2=O)c1 | 4 | -11 | 1 | 61* | -8 | -4
CCc1nnc(NC(=O)CC23CC4CC(CC(Br)(C4)C2)C3)s1 | 2 | -5 | -9 | 0 | 58* | -10
CC(=O)c1cccc(NC(=O)c2ccc3ccccc3c2)c1 | -7 | -6 | -13 | -14 | 55* | 35
CC(C)OCC(O)CN1CCN(CCN2C(=O)c3cccc4cccc(c34)C2=O)CC1 (stereo not given) | 33* | -2 | -15 | 23 | 40 | 13
Cc1cccn2c(=O)c3cc(C(=O)NC4CCCC4)c(=N)n(CC4CCCO4)c3nc12 (stereo not given) | ? | 6 | -50 | 14 | 8 | -16
